Data set [1] in a line: QAC levels in human blood. It counts as in vivo. Particulars: human serum, n = 111; for Median concentration: non-detects = 1/2 MDL.
The nature of data set [2]: Hepatic clearance in vitro-in vivo extrapolation. Set-up: species or system human. Particulars: IVIVE. In a few lines: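 Human liver microsomes (1 mg/mL) in 50 mM phosphate pH 7.4 with 3 mM MgCl2, 0.5 uM substrate, 0.5% DMSO, NADPH-generating system, 37 °C, triplicate, stopped at 0–3 h; depletion fitted mono-exponentially for CLin vitro. Unbound fraction from NSB-corrected serum ultrafiltration and 60-min blood/serum ratio. Scaled by 34 mg microsomal protein/g liver, hepatic blood flow 42.6 mL/h/g liver.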

The source of these data is paper PMC8547165 (Environmental science & technology, 2021).

Consider `CCCCCCCCCCCCCCCC[N+](C)(C)C` [C16-ATMAC], for which, in data set [1] (before COVID-19 (2019)), the Maximum concentration stood at 5.65 ng/mL, the Minimum concentration entry is “<MDL” and the Median concentration entry was “<MDL”. In addition, in data set [1] (during COVID-19 (2020)), the Maximum concentration is 3.53 ng/mL, the Minimum concentration result is given as “<MDL” and the Median concentration came to 0.966 ng/mL.
In the case of `CCCCCCCCCCCCCCCC[N+](C)(C)CCCCCCCCCCCCCCCC` [C16-DDAC], in data set [1] (before COVID-19 (2019)), the Maximum concentration worked out at 0.142 ng/mL, the Minimum concentration entry is given as “<MDL” and the Median concentration result was “<MDL”. Further, in data set [1] (during COVID-19 (2020)), the Maximum concentration is recorded as 0.576 ng/mL, the Minimum concentration entry is recorded as “<MDL” and the Median concentration result is “<MDL”.
`CCCCCCCC[N+](C)(C)CCCCCCCC` [C8-DDAC]: in data set [1] (before COVID-19 (2019)), the Maximum concentration is reported as 0.447 ng/mL, the Minimum concentration result is given as “<MDL” and the Median concentration result was “<MDL”. In data set [1] (during COVID-19 (2020)), the Maximum concentration came to 0.219 ng/mL, the Minimum concentration entry is “<MDL” and the Median concentration entry is “<MDL”.
As to `CCCCCCCCCCCCCCCCCC[N+](C)(C)C` [C18-ATMAC], in data set [1] (before COVID-19 (2019)), the Maximum concentration was 0.171 ng/mL, the Minimum concentration result was “<MDL” and the Median concentration entry is listed as “<MDL”. In data set [1] (during COVID-19 (2020)), the Maximum concentration amounted to 3.62 ng/mL, the Minimum concentration result is reported as “<MDL” and the Median concentration entry is “<MDL”.
As for `CCCCCCCCCCCC[N+](C)(C)C` [C12-ATMAC], the “Fold lower CLinvivo than C14- and C16-ATMACs” value in data set [2] was 2-4 times. Further, in data set [1] (before COVID-19 (2019)), the Maximum concentration is listed as 8.55 ng/mL, the Minimum concentration result is “<MDL” and the Median concentration worked out at 0.981 ng/mL. Moreover, in data set [1] (during COVID-19 (2020)), the Maximum concentration is reported as 6.84 ng/mL, the Minimum concentration result was “<MDL” and the Median concentration was found to be 0.612 ng/mL.
As for `CCCCCCCCCCCC[N+](C)(C)Cc1ccccc1` [C12-BAC], in data set [1] (before COVID-19 (2019)), the Maximum concentration was determined as 1.40 ng/mL, the Minimum concentration entry is recorded as “<MDL” and the Median concentration came out at 0.289 ng/mL. In data set [1] (during COVID-19 (2020)), the Maximum concentration is recorded as 22.1 ng/mL, the Minimum concentration result is recorded as “<MDL” and the Median concentration is 0.634 ng/mL.
In the case of `CCCCCCCCCCCCCC[N+](C)(C)C` [C14-ATMAC], in data set [1] (before COVID-19 (2019)), the Maximum concentration came to 1.86 ng/mL, the Minimum concentration entry was “<MDL” and the Median concentration is reported as 0.667 ng/mL. In data set [1] (during COVID-19 (2020)), the Maximum concentration was found to be 3.75 ng/mL, the Minimum concentration result is reported as “<MDL” and the Median concentration worked out at 0.929 ng/mL.
Turning to `CCCCCCCCCC[N+](C)(C)Cc1ccccc1` [C10-BAC], in data set [1] (before COVID-19 (2019)), the Maximum concentration was determined as 0.166 ng/mL, the Minimum concentration entry is “<MDL” and the Median concentration entry is “<MDL”. Also, in data set [1] (during COVID-19 (2020)), the Maximum concentration was 1.45 ng/mL, the Minimum concentration entry was “<MDL” and the Median concentration result is “<MDL”.
Regarding `CCCCCCCCCC[N+](C)(C)CCCCCCCCCC` [C10-DDAC], in data set [1] (before COVID-19 (2019)), the Maximum concentration was 0.206 ng/mL, the Minimum concentration result is “<MDL” and the Median concentration entry was “<MDL”. Also, in data set [1] (during COVID-19 (2020)), the Maximum concentration was 0.620 ng/mL, the Minimum concentration entry is recorded as “<MDL” and the Median concentration turned out to be 0.089 ng/mL.
Consider `CCCCCCCCCCCCCCCCCC[N+](C)(C)Cc1ccccc1` [C18-BAC], for which, in data set [1] (before COVID-19 (2019)), the Maximum concentration is 2.14 ng/mL, the Minimum concentration entry is “<MDL” and the Median concentration entry is “<MDL”. Also, in data set [1] (during COVID-19 (2020)), the Maximum concentration amounted to 1.41 ng/mL, the Minimum concentration result is given as “<MDL” and the Median concentration is on record as 0.180 ng/mL.
Take `CCCCCCCCCCCCCCCCCC[N+](C)(C)CCCCCCCCCCCCCCCCCC` [C18-DDAC]: in data set [1] (before COVID-19 (2019)), the Maximum concentration was determined as 5.77 ng/mL, the Minimum concentration result is “<MDL” and the Median concentration entry was “<MDL”. In data set [1] (during COVID-19 (2020)), the Maximum concentration came out at 5.35 ng/mL, the Minimum concentration entry is given as “<MDL” and the Median concentration result was “<MDL”.
Consider `CCCCCCCC[N+](C)(C)Cc1ccccc1` [C8-BAC], for which, in data set [1] (before COVID-19 (2019)), the Maximum concentration was found to be 0.196 ng/mL, the Minimum concentration result is “<MDL” and the Median concentration entry is “<MDL”. Besides, in data set [1] (during COVID-19 (2020)), the Maximum concentration came to 0.433 ng/mL, the Minimum concentration entry is given as “<MDL” and the Median concentration came out at 0.055 ng/mL.
`CCCCCCCCCCCCCC[N+](C)(C)Cc1ccccc1` [C14-BAC]: in data set [1] (before COVID-19 (2019)), the Maximum concentration turned out to be 2.36 ng/mL, the Minimum concentration entry is recorded as “<MDL” and the Median concentration was 0.490 ng/mL. For the same compound, in data set [1] (during COVID-19 (2020)), the Maximum concentration was determined as 40.1 ng/mL, the Minimum concentration result is on record as “<MDL” and the Median concentration stood at 1.14 ng/mL.
As to `CCCCCCCCCCCCCCCC[N+](C)(C)Cc1ccccc1` [C16-BAC], in data set [1] (before COVID-19 (2019)), the Maximum concentration amounted to 0.800 ng/mL, the Minimum concentration entry is “<MDL” and the Median concentration is 0.080 ng/mL. Further, in data set [1] (during COVID-19 (2020)), the Maximum concentration is listed as 16.4 ng/mL, the Minimum concentration result was “<MDL” and the Median concentration is reported as 0.346 ng/mL.
Consider `CCCCCCCCCCCCCC[N+](C)(C)CCCCCCCCCCCCCC` [C14-DDAC], for which, in data set [1] (before COVID-19 (2019)), the Maximum concentration is 0.522 ng/mL, the Minimum concentration entry is on record as “<MDL” and the Median concentration entry is given as “<MDL”. Also, in data set [1] (during COVID-19 (2020)), the Maximum concentration stood at 0.795 ng/mL, the Minimum concentration result is given as “<MDL” and the Median concentration entry is “<MDL”.
